According to ChEMBL document CHEMBL3046444, “Antiproliferative activity and synthesis of 8-prenylnaringenin derivatives by demethylation of 7-O- and 4'-O-substituted isoxanthohumols” (2012):
Values after ≈ are worked out from the molar mass of the structure shown. Active and inactive are the calls of the source. The rule behind the calls is not given here.

How the values were obtained:
Type in all cases: functional
HT-29 = test: Antiproliferative activity against Homo sapiens (human) HT-29 cells after 72 hr by SRB assay; conditions: for IC50: HT-29, 72 h, read-out: ID50 (the source's name)
How it was run: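 HT-29 colon adenocarcinoma cells were plated at 10^5/ml in RPMI 1640/Opti-MEM (1:1) with 5% FBS, antibiotics, 1 mM pyruvate and 2 mM glutamine. Test agents (0.1–100 μg/ml, solvent-matched controls) were added after 24 h and left for 72 h. Cells were TCA-fixed and stained 30 min with 0.4% SRB in 1% acetic acid, dye extracted with 10 mM Tris, OD 540 nm. Triplicates, 3–5 experiments; ID50 (μg/ml).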

MCF7 = test: Antiproliferative activity against Homo sapiens (human) MCF7 cells after 72 hr by SRB assay; conditions: for IC50: MCF7, 72 h, read-out: ID50 (the source's name)
How it was run: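 MCF-7 breast cancer cells at 10^5/ml in Eagle's medium with 10% FBS, antibiotics, 2 mM glutamine, 1.0 mM pyruvate, 1% amino acids and 0.8 mg/l insulin, 37°C, 5% CO2. After 24 h, compounds at 0.1–100 μg/ml (acetone/ethanol controls) were added for 72 h. SRB read-out: cold 50% TCA fixation, 0.4% SRB stain, Tris extraction, 540 nm. Triplicates, repeated 3–5 times; 50% proliferation inhibition dose (ID50, μg/ml).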

CCRF-CEM = test: Antiproliferative activity against Homo sapiens (human) CCRF-CEM cells after 72 hr by MTT assay; conditions: for IC50: read-out: ID50 (the source's name)
How it was run: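 Human leukemia CCRF/CEM cells seeded at 10^5/ml in RPMI 1640 with 10% FBS, penicillin/streptomycin and 2 mM L-glutamine at 37°C, 5% CO2. Compounds were added after 24 h at 0.1–100 μg/ml, with acetone or ethanol vehicle controls, and exposure ran 72 h. MTT was given for 4 h, formazan solubilized in SDS/DMF for 24 h, and read at 570 nm. Triplicates, 3–5 repeats; ID50 in μg/ml vs untreated.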

**Q.** Which results are given for `COc1cc(O)c(CC=C(C)C)c(O)c1C(=O)/C=C/c1ccc(O)cc1` [XANTHOHUMOL]?
**A.** IC50 (HT-29): 3.8 µg/mL (≈ 10.7 µM); IC50 (MCF7): 4.7 µg/mL (≈ 13.3 µM); IC50 (CCRF-CEM): 4.1 µg/mL (≈ 11.6 µM)

**Q.** With `CCCCCOc1cc(OC)c2c(c1CC=C(C)C)O[C@H](c1ccc(O)cc1)CC2=O` [7-O-N-PENTYLISOXANTHOHUMOL] as the molecule, how does the IC50 (HT-29) read?
**A.** 6.9 µg/mL (≈ 16.3 µM)

**Q.** What about the IC50 (MCF7) of the same molecule?
**A.** 8.3 µg/mL (≈ 19.6 µM)

**Q.** What about the IC50 (CCRF-CEM) of the same molecule?
**A.** 5.4 µg/mL (≈ 12.7 µM)

**Q.** Which IC50 (HT-29) does the source give for `CCCCCOc1ccc([C@@H]2CC(=O)c3c(OC)cc(OCCCCC)c(CC=C(C)C)c3O2)cc1` [7,4'-DI-O-N-PENTYL-8-ISOXANTHOHUMOL] here?
**A.** 8.2 µg/mL (≈ 16.6 µM)

**Q.** And the IC50 (MCF7)?
**A.** 7.1 µg/mL (≈ 14.4 µM)

**Q.** What about the IC50 (CCRF-CEM) of the same molecule?
**A.** 4.3 µg/mL (≈ 8.69 µM)

**Q.** Which results are given for `C=CCOc1ccc(C2CC(=O)c3c(O)cc(OCC=C)c(CC=C(C)C)c3O2)cc1` (configuration not stated)?
**A.** ID50 (HT-29): inactive; ID50 (MCF7): inactive; ID50 (CCRF-CEM): inactive

**Q.** `CCCCCCCCCCCCCCCC(=O)Oc1ccc([C@@H]2CC(=O)c3c(OC)cc(OC(=O)CCCCCCCCCCCCCCC)c(CC=C(C)C)c3O2)cc1` was tested. Which ID50 (HT-29) did it give?
**A.** inactive

**Q.** What about the ID50 (MCF7) of the same molecule?
**A.** inactive

**Q.** And the ID50 (CCRF-CEM)?
**A.** inactive

**Q.** What does the source list for `COc1cc(O)c(CC=C(C)C)c2c1C(=O)CC(c1ccc(O)cc1)O2` (configuration not stated) [ISOXANTHOHUMOL]?
**A.** IC50 (HT-29): 32.6 µg/mL (≈ 92 µM); IC50 (MCF7): 9.4 µg/mL (≈ 26.5 µM); IC50 (CCRF-CEM): 18.2 µg/mL (≈ 51.4 µM)

**Q.** For `CCCCCCCCCCCCCCCC(=O)Oc1ccc(C2CC(=O)c3c(O)cc(OC(=O)CCCCCCCCCCCCCCC)c(CC=C(C)C)c3O2)cc1` (configuration not stated), which ID50 (HT-29) is on record?
**A.** inactive

**Q.** What about the ID50 (MCF7) of the same molecule?
**A.** inactive

**Q.** What about the ID50 (CCRF-CEM) of the same molecule?
**A.** inactive

**Q.** For `COc1ccc(C2CC(=O)c3c(O)cc(OC)c(CC=C(C)C)c3O2)cc1` (configuration not stated) [7,4'-DI-O-METHYL-8-PRENYLNARINGENIN], which ID50 (HT-29) is on record?
**A.** inactive

**Q.** What about the IC50 (MCF7) of the same molecule?
**A.** 36.9 µg/mL (≈ 100 µM)

**Q.** What about the ID50 (CCRF-CEM) of the same molecule?
**A.** inactive

**Q.** `COc1cc(OC(C)=O)c(CC=C(C)C)c2c1C(=O)C[C@@H](c1ccc(OC(C)=O)cc1)O2` [7,4'-DI-O-ACETYLISOXANTHOHUMOL] was tested. Which IC50 (HT-29) did it give?
**A.** 32.1 µg/mL (≈ 73.2 µM)

**Q.** What about the IC50 (MCF7) of the same molecule?
**A.** 16.9 µg/mL (≈ 38.5 µM)

**Q.** What about the IC50 (CCRF-CEM) of the same molecule?
**A.** 23.3 µg/mL (≈ 53.1 µM)

**Q.** With `CC(=O)Oc1ccc(C2CC(=O)c3c(O)cc(OC(C)=O)c(CC=C(C)C)c3O2)cc1` (configuration not stated) [7,4'-DI-O-ACETYL-8-PRENYLNARINGENIN] as the molecule, how does the IC50 (HT-29) read?
**A.** 36.1 µg/mL (≈ 85.1 µM)

**Q.** And the IC50 (MCF7)?
**A.** 28 µg/mL (≈ 66 µM)

**Q.** And the IC50 (CCRF-CEM)?
**A.** 37 µg/mL (≈ 87.2 µM)

**Q.** With `CC(C)=CCc1c(O)cc(O)c2c1OC(c1ccc(O)cc1)CC2=O` (configuration not stated) [SOPHORAFLAVANONE B] as the molecule, how does the IC50 (HT-29) read?
**A.** 33.2 µg/mL (≈ 97.5 µM)

**Q.** What about the IC50 (MCF7) of the same molecule?
**A.** 19.4 µg/mL (≈ 57 µM)

**Q.** What about the IC50 (CCRF-CEM) of the same molecule?
**A.** 24.2 µg/mL (≈ 71.1 µM)

**Q.** How did the IC50 (HT-29) turn out when `COc1ccc([C@@H]2CC(=O)c3c(OC)cc(OC)c(CC=C(C)C)c3O2)cc1` [7,4'-DI-O-METHYLISOXANTHOHUMOL] was run?
**A.** 6 µg/mL (≈ 15.7 µM)

**Q.** And the IC50 (MCF7)?
**A.** 6.6 µg/mL (≈ 17.3 µM)

**Q.** What about the IC50 (CCRF-CEM) of the same molecule?
**A.** 5 µg/mL (≈ 13.1 µM)

**Q.** For `C=CCOc1ccc([C@@H]2CC(=O)c3c(OC)cc(OCC=C)c(CC=C(C)C)c3O2)cc1` [7,4'-DI-O-ALLYLISOXANTHOHUMOL], which IC50 (HT-29) is on record?
**A.** 6.2 µg/mL (≈ 14.3 µM)

**Q.** What about the IC50 (MCF7) of the same molecule?
**A.** 5.2 µg/mL (≈ 12 µM)

**Q.** And the IC50 (CCRF-CEM)?
**A.** 2.7 µg/mL (≈ 6.21 µM)

**Q.** For `CCCCCOc1cc(O)c2c(c1CC=C(C)C)OC(c1ccc(O)cc1)CC2=O` (configuration not stated) [7-O-PENTYL-8-PRENYLNARINGENIN], which IC50 (HT-29) is on record?
**A.** 10 µg/mL (≈ 24.4 µM)

**Q.** And the IC50 (MCF7)?
**A.** 3.9 µg/mL (≈ 9.5 µM)

**Q.** And the IC50 (CCRF-CEM)?
**A.** 4.8 µg/mL (≈ 11.7 µM)
